Experiments:
Format in all cases: functional
L1210 = assay: Evaluated for cytotoxicity against L1210 mouse leukemia cells; conditions: read-out: ID50 (the source's name)
Outline: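 L1210 murine leukemia cells in Eagle's minimal essential medium with 15% fetal calf serum, streptomycin (100 μg/mL), penicillin (100 units/mL) and 0.05 mM 2-mercaptoethanol. Cells counted by Coulter counter after 48 h exposure. ID50 is the 50% growth-inhibitory dose. Triplicate assays, standard deviation ±10%.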

Mus musculus [1] = assay: Antitumor activity was determined for average weight on day 1 against P-388 leukemia in mice at a dose of 8 mg/kg
Outline: (§1)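 Male B6D2F1J mice, groups of 5, inoculated ip with 10⁶ P-388 cells on day 0. Drug given ip on days 1-4 (qd × 4) in sterile saline, or in 10% Tween 80 for the poorly water-soluble thioether. Average weight per mouse recorded on day 1, with reweighing on day 7 for percent weight change. Untreated control groups had 10-17 animals per experiment.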

Mus musculus [2] = assay: Antitumor activity was determined for average weight on day 1 against P-388 leukemia in mice at a dose of 16 mg/kg
Outline: (§2)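 Male B6D2F1J mice given 10⁶ P-388 cells ip on day 0, then treated ip once daily on days 1-4 (qd × 4), 5 mice per dose group. Compounds dosed in sterile saline, except one lipophilic thioether given in 10% Tween 80. Mice weighed on days 1 and 7; mean weight per mouse on day 1 and 7-day weight change reported in g and as percent.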

Mus musculus [3] = assay: Antitumor activity was determined for median survival of mice against P-388 leukemia in mice at a dose of 8 mg/kg
Outline: (§3)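 Male B6D2F1J mice implanted ip with 10⁶ P-388 cells on day 0; test agents given ip on days 1–4 (qd × 4) in sterile saline, or in 10% Tween 80 for the lipophilic thioether. Groups of 5 treated mice, with 10–17 untreated controls per experiment. Mice weighed on days 1 and 7 to give the 7-day weight change in g and %. Survival recorded in days as median and range.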

Mus musculus [4] = assay: Antitumor activity was determined for survival range of mice against P-388 leukemia in mice at a dose of 16 mg/kg; outline: as §3
Mus musculus [5] = assay: Antitumor activity was determined for median survival of mice against P-388 leukemia in mice at a dose of 32 mg/kg; outline: as §3
Mus musculus [6] = assay: Antitumor activity was determined for average 7-day weight change against P-388 leukemia in mice at a dose of 16 mg/kg; outline: as §2
Mus musculus [7] = assay: Percent increase in life span against P-388 leukemia in mice was determined at a dose of 32 mg/kg; conditions: P388
Outline: (§4)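 Male B6D2F1J mice, 5 per dose group, received 10⁶ P-388 cells ip on day 0. Dosing was ip qd × 4 on days 1-4 in sterile saline, or 10% Tween 80 for the butyl thioether. Median survival times of treated (T) and untreated control (C, 10-17 mice) groups were compared: %ILS = [(T/C) − 1]100. Weights taken on days 1 and 7.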

Mus musculus [8] = assay: Antitumor activity was determined for average 7-day weight change against P-388 leukemia in mice at a dose of 8 mg/kg; outline: as §2
Mus musculus [9] = assay: Antitumor activity was determined for average weight on day 1 against P-388 leukemia in mice at a dose of 32 mg/kg; outline: as §1
Mus musculus [10] = assay: Antitumor activity was determined for 7-day average percent weight change against P-388 leukemia in mice at a dose of 32 mg/kg; outline: as §2
Mus musculus [11] = assay: Antitumor activity was determined for 7-day average percent weight change against P-388 leukemia in mice at a dose of 16 mg/kg; outline: as §2
Mus musculus [12] = assay: Antitumor activity was determined for survival range of mice against P-388 leukemia in mice at a dose of 8 mg/kg
Outline: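 Male B6D2F1J mice, 5 per dose group, implanted ip with 10⁶ P-388 leukemia cells on day 0. Drug given ip daily on days 1-4 (qd × 4) in sterile saline, or in 10% Tween 80 for the butyl thioether. Survival range recorded in days. Untreated control groups had 10-17 animals per experiment. Mice weighed on days 1 and 7.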

Mus musculus [13] = assay: Antitumor activity was determined for median survival of mice against P-388 leukemia in mice at a dose of 16 mg/kg; outline: as §3
Mus musculus [14] = assay: Antitumor activity was determined for 7-day average percent weight change against P-388 leukemia in mice at a dose of 8 mg/kg; outline: as §2
Mus musculus [15] = assay: Antitumor activity was determined for survival range of mice against P-388 leukemia in mice at a dose of 32 mg/kg; outline: as §3
Mus musculus [16] = assay: Antitumor activity was determined for average 7-day weight change against P-388 leukemia in mice at a dose of 32 mg/kg; outline: as §2
Mus musculus [17] = assay: Percent increase in life span against P-388 leukemia in mice was determined at a dose of 16 mg/kg; conditions: P388; outline: as §4
Mus musculus [18] = assay: Percent increase in life span against P-388 leukemia in mice was determined at a dose of 8 mg/kg; conditions: P388; outline: as §4

| SMILES | IC50 (L1210) [µM] | Average weight (Mus musculus [1]) [g mouse-1] | Average weight (Mus musculus [2]) [g mouse-1] | Survival median (Mus musculus [3]) | Survival range (Mus musculus [4]) | Survival median (Mus musculus [5]) | Average weight (Mus musculus [6]) [g mouse-1] | ILS at 32 mg/kg (Mus musculus [7]) [%] | Average weight (Mus musculus [8]) [g mouse-1] | Average weight (Mus musculus [9]) [g mouse-1] | Weight change (Mus musculus [10]) [%] | Weight change (Mus musculus [11]) [%] | Survival range (Mus musculus [12]) | Survival median (Mus musculus [13]) | Weight change (Mus musculus [14]) [%] | Survival range (Mus musculus [15]) | Average weight (Mus musculus [16]) [g mouse-1] | ILS at 16 mg/kg (Mus musculus [17]) [%] | ILS at 8 mg/kg (Mus musculus [18]) [%] |
| --- | --- | --- | --- | --- | --- | --- | --- | --- | --- | --- | --- | --- | --- | --- | --- | --- | --- | --- | --- |
| CCOC(=O)[C@H]1OC(n2cc(F)c(=O)[nH]c2=O)[C@H](O)[C@@H]1O (stereo not given in full) | > 1000 |  |  |  |  |  |  |  |  |  |  |  |  |  |  |  |  |  |  |
| NC[C@H]1OC(n2cc(F)c(=O)[nH]c2=O)[C@H](O)[C@@H]1O (stereo not given in full) | 38 | 25.6 | 26.4 | 12 | 10 | 13 | 4.4 | 8 | 5.8 | 26.8 | 12 | 16 | 11 | 12 | 23 | 11 | 3.2 | 0 | 0 |

Reference: ChEMBL document CHEMBL1122125, “Synthesis and in vivo antitumor activity of potential 5-fluorouracil prodrugs” (1982)
